Calls of active or inactive are those of the source. No cut-off for these calls is given here.
Tests used:
[1] = biological target: T1, ATP-citrate synthase (Homo sapiens) (UniProt P53396); assay: Inhibition of ATP citrate lyase (unknown origin) at 10 uM using sodium citrate as substrate after 60 mins by ADP-Glo luminescence assay relative to control
T1 sequence (whole entry): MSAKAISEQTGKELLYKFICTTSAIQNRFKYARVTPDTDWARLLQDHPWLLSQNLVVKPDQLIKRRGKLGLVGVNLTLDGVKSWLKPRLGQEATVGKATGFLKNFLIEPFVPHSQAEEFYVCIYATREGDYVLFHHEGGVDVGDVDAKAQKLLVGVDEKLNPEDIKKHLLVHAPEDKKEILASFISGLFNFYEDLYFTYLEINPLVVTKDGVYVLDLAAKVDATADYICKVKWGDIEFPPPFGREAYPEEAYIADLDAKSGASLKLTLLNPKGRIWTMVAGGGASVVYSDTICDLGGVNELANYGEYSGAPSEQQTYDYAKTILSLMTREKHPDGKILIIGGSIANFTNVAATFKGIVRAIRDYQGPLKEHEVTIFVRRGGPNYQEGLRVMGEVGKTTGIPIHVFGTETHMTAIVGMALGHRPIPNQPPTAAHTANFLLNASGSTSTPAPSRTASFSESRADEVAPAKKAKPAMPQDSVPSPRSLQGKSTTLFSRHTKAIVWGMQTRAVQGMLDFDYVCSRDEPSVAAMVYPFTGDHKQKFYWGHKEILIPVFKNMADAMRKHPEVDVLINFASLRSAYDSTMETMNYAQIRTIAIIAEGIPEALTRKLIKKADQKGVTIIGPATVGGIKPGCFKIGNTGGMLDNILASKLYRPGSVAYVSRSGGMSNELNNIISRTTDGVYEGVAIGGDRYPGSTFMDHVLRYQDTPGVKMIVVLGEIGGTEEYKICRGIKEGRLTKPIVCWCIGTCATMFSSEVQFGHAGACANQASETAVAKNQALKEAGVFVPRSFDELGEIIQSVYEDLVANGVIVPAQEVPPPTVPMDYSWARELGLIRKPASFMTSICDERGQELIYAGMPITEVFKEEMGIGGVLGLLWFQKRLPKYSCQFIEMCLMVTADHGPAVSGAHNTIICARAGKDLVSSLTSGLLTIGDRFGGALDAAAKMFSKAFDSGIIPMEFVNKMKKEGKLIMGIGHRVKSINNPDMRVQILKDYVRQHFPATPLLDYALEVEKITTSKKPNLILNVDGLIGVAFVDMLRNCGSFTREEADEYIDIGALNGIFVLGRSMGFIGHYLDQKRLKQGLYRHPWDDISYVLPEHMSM
Procedure, shortened: (§1)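 ADP-Glo reagent then added for 45 min at room temperature, and ADP formed was read by luminescence. Dose-response run in duplicate over 0.03–30 µM in 3.3-fold serial dilutions.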

HMLE [2] = assay: Inhibition of cancer stemness in snail expressing HMLE cells under 3D culture condition assessed as induction of apoptosis in spheroid at 25 uM by Hoechst 33342/Sytox green staining-based confocal microscopic method; type: functional, cell-based; conditions: Homo sapiens
Procedure, shortened: (§2)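 Cells seeded at 2000 per well onto 1.5% agarose-coated wells and grown 2 days at 37 °C, 5% CO₂ to form spheroids before treatment. Staining used Hoechst 33342 for all nuclei plus Sytox Green for dead cells, each at 1:10,000 final. Confocal imaging measured spheroid inner area and Sytox Green integrated density (IntDen), with IntDen/Area as the index.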

HMLE [3] = assay: Inhibition of cancer stemness in snail expressing HMLE cells under 3D culture condition assessed as reduction in spheroid size at 25 uM by Hoechst 33342/Sytox green staining-based confocal microscopic method; type: functional, cell-based; conditions: Homo sapiens; procedure, shortened: as §2
A549 [4] = assay: Inhibition of cancer stemness in human A549 cells under 3D culture condition assessed as reduction in spheroid size at 25 uM by Hoechst 33342/Sytox green staining-based confocal microscopic method; type: functional, cell-based; procedure, shortened: as §2
A549 [5] = assay: Inhibition of cancer stemness in human A549 cells under 3D culture condition assessed as induction of apoptosis in spheroid at 25 uM by Hoechst 33342/Sytox green staining-based confocal microscopic method; type: functional, cell-based; procedure, shortened: as §2
ATP-citrate synthase = biological target: T2, ATP-citrate synthase (Homo sapiens, UniProt P53396); assay: Inhibition of ATP citrate lyase (unknown origin) using sodium citrate as substrate after 60 mins by ADP-Glo luminescence assay; procedure, shortened: as §1
T2 sequence (P53396 whole entry): T1 sequence (whole entry)

A549 [6] = assay: Antiproliferative activity against human A549 cells at 10 uM after 24 hrs by WST1 assay relative to control; type: functional; conditions: A549, 24 h
Procedure, shortened: (§3)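 A549 cells seeded at 5 × 10⁴/well in Ham's F-12 with 10% FBS, with or without compound, cultured 24 h at 37 °C in 5% CO₂. Single-concentration screen at 5 µM; dose-escalation at 1, 5, 10 µM. WST-1 reagent added, 1 h incubation, absorbance at 450 nm. ACL shRNA/siRNA knockdown served as positive control.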

A549 [7] = assay: Inhibition of cancer stemness in human A549 cells under 3D culture condition assessed as reduction in spheroid size by Hoechst 33342/Sytox green staining-based confocal microscopic method; type: functional, cell-based; procedure, shortened: as §2
HMLE [8] = assay: Inhibition of cancer stemness in snail expressing HMLE cells under 3D culture condition assessed as induction of apoptosis in spheroid by Hoechst 33342/Sytox green staining-based confocal microscopic method; type: functional, cell-based; conditions: Homo sapiens; procedure, shortened: as §2
HMLE [9] = assay: Inhibition of cancer stemness in snail expressing HMLE cells under 3D culture condition assessed as reduction in spheroid size by Hoechst 33342/Sytox green staining-based confocal microscopic method; type: functional, cell-based; conditions: Homo sapiens; procedure, shortened: as §2
[10] = biological target: T1, ATP-citrate synthase (Homo sapiens); assay: Inhibition of ATP citrate lyase (unknown origin) at 3.3 uM using sodium citrate as substrate after 60 mins by ADP-Glo luminescence assay relative to control; procedure, shortened: as §1
A549 [11] = assay: Antiproliferative activity against human A549 cells after 24 hrs by WST1 assay; type: functional, cell-based; procedure, shortened: as §3
A549 [12] = assay: Inhibition of cancer stemness in human A549 cells under 3D culture condition assessed as induction of apoptosis in spheroid by Hoechst 33342/Sytox green staining-based confocal microscopic method; type: functional, cell-based; procedure, shortened: as §2
A549 [13] = assay: Antiproliferative activity against human A549 cells at 5 uM after 24 hrs by WST1 assay relative to control; type: functional; conditions: A549, 24 h; procedure, shortened: as §3

SMILES	inhibition [1] [%]	IC50 (ATP-citrate synthase) [µM]	further results
Cc1cc(O)c2c(c1)C(=O)c1cc(O)cc(O)c1C2=O	0	–	–
Cc1ccc(-c2c(O)cc3c(c2O)C(=O)c2c(O)cc(C)cc2C3=O)cc1	0	–	–
COc1cc2c(c(OC)c1Cl)C(=O)c1c(OC)cc(C)cc1C2=O	0	–	–
COc1ccc(-c2ccccc2)cc1NS(=O)(=O)c1cc(Cl)cc(Cl)c1O	–	–	inhibition (HMLE [2]): Active; inhibition (HMLE [3]): Active; inhibition (A549 [4]): Active; inhibition (A549 [5]): Active
COc1ccc(-c2c(O)cc3c(c2O)C(=O)c2c(O)cc(C)cc2C3=O)cc1	–	18.8	–
Cc1cc(O)c2c(c1)C(=O)c1cc(O)c(CN3CCOCC3)c(O)c1C2=O	10	–	–
Cc1cc(O)c2c(c1)C(=O)c1c(c(O)c(-c3cccnc3)c(O)c1-c1cccnc1)C2=O	–	23.5	–
Cc1cc(O)c2c(c1)C(=O)c1cc(O)c(-c3ccncc3)c(O)c1C2=O	0	–	–
Cc1cc(O)c2c(c1)C(=O)c1cc3c(c(O)c1C2=O)CN(c1ccccc1)CO3	–	25.8	–
Cc1cc(O)c2c(c1)C(=O)c1cc(O)c(-c3cccnc3)c(O)c1C2=O	–	21.1	–
COc1cc(OC)cc(-c2c(O)cc3c(c2O)C(=O)c2c(O)cc(C)cc2C3=O)c1	0	–	–
Cc1cc(O)c2c(c1)C(=O)c1c(Br)c(O)c(Br)c(O)c1C2=O	> 99	2.9	inhibition at 10 µM (A549 [6]): 100%; inhibition (A549 [7]): Dose-dependent effect; inhibition (HMLE [8]): Dose-dependent effect; inhibition (HMLE [9]): Dose-dependent effect; inhibition [10]: > 99%; inhibition (A549 [11]): Dose-dependent effect; inhibition (A549 [12]): Dose-dependent effect; inhibition at 5 µM (A549 [13]): 40 to 80%
Cc1cccc(-c2c(O)cc3c(c2O)C(=O)c2c(O)cc(C)cc2C3=O)c1	–	30	–
COc1cccc(-c2c(O)cc3c(c2O)C(=O)c2c(O)cc(C)cc2C3=O)c1	–	21.2	–
Cc1cc(O)c2c(c1)C(=O)c1cc(O)c(-c3cnn(C)c3)c(O)c1C2=O	–	13.3	inhibition (A549 [11]): Dose-dependent effect; inhibition at 5 µM (A549 [13]): 40 to 80%
Cc1cc(O)c2c(c1)C(=O)c1cc(O)c(Cl)c(O)c1C2=O	–	12.6	inhibition at 5 µM (A549 [13]): 40 to 80%
Cc1cc(O)c2c(c1)C(=O)c1cc(O)c(I)c(O)c1C2=O	–	7.5	–
Cc1cc(O)c2c(c1)Cc1c(Cl)c(O)cc(O)c1C2=O	–	3.8	inhibition at 5 µM (A549 [13]): 40 to 80%
Cc1cc(O)c2c(c1)C(=O)c1cc(O)c(CN(C)c3ccccc3)c(O)c1C2=O	6	–	–
Cc1cc(O)c2c(c1)C(=O)c1c(Cl)c(O)cc(O)c1C2=O	–	9.6	inhibition at 5 µM (A549 [13]): 40 to 80%
Cc1cc(O)c2c(c1)C(=O)c1cc3c(c(O)c1C2=O)CN(c1ccc2ocnc2c1)CO3	–	29.7	–
Cc1cc(O)c2c(c1)C(=O)c1cc(O)c(CN3CCCCC3)c(O)c1C2=O	6	–	–
Cc1cc(O)c2c(c1)Cc1cc(O)cc(O)c1C2=O	0	–	–
Cc1cc(O)c2c(c1)C(=O)c1cc(O)c(-c3ccccc3)c(O)c1C2=O	8	–	–
